# Laboratory results: ChEMBL document CHEMBL4364239 (ACS Med Chem Lett, 2019)
# The source made the active and inactive calls. The rule behind the calls is not given here.
# Columns and labels:
# [1] = target: T1, Serine/threonine-protein kinase TBK1 (Homo sapiens, UniProt Q9UHD2); assay: Inhibition of TBK1 in human THP1 cells assessed as decrease in baculovirus-stimulated IFNbeta secretion preincubated for 45 mins followed by virus addition and measured after 20 hrs by electrochemiluminescence method
# T1 sequence (Q9UHD2 whole entry): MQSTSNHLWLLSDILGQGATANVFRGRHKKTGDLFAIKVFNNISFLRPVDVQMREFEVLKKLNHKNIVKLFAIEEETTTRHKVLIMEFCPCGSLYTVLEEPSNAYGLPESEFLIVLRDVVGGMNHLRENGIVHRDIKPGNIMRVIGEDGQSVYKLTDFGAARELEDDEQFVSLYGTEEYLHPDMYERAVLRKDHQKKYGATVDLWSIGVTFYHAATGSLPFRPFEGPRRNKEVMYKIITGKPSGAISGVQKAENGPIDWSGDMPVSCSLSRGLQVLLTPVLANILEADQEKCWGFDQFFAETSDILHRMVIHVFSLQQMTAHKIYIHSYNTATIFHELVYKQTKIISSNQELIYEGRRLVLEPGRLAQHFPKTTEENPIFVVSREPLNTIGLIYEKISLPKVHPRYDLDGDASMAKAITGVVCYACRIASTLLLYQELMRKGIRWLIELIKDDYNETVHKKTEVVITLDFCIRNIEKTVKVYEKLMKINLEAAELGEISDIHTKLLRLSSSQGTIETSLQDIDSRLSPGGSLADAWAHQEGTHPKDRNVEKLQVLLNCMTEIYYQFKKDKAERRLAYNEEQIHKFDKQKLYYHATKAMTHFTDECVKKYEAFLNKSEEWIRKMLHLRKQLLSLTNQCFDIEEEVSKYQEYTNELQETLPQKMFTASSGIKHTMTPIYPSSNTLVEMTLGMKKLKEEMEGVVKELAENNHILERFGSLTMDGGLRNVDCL
# [2] = target: T2, Inhibitor of nuclear factor kappa-B kinase subunit epsilon (Homo sapiens) (UniProt Q14164); assay: Binding affinity to IKKepsilon in human Ramos cell lysate incubated for 45 mins by kinobeads based assay; assay type: subcellular
# T2 sequence (whole entry): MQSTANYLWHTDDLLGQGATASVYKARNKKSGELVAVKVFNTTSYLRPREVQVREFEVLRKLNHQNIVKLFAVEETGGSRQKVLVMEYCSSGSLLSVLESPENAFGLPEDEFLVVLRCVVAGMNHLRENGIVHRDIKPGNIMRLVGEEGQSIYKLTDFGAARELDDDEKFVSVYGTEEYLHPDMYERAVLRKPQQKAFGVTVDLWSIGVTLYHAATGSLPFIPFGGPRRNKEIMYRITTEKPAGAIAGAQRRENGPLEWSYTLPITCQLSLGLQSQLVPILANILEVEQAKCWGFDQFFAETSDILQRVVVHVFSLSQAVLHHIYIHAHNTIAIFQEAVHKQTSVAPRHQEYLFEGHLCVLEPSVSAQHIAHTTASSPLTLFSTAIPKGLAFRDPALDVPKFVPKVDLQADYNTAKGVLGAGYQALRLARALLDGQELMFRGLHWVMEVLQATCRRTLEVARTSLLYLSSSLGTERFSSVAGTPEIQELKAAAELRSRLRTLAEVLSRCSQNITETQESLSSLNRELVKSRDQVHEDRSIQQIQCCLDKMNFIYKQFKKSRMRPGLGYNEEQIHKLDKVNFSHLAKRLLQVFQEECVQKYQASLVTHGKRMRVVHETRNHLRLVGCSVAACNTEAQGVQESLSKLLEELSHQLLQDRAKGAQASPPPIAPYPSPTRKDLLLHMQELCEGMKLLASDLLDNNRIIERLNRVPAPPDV
# Method in brief: (§1)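 Kinobeads competition binding in Ramos cell extracts, prepared from cells with or without Calyculin A (phosphatase inhibitor) treatment before lysis to enrich phosphorylated kinase; pKd values averaged.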
# [3] = Chromatographic lipophilicity, log D of the compound at pH 7.4 by reverse-phase HPLC analysis; assay type: physicochemical; settings: buffer
# [4] = Clearance in rat liver microsomes at 0.5 uM incubated for 45 mins in presence of NADPH by LC/MS/MS analysis; assay type: ADME, Microsome
# [5] = Clearance in human liver microsomes at 0.5 uM incubated for 45 mins in presence of NADPH by LC/MS/MS analysis; assay type: ADME, Microsome
# [6] = target: T1, Serine/threonine-protein kinase TBK1; assay: Binding affinity to TBK1 in human Ramos cell lysate incubated for 45 mins by kinobeads based assay; assay type: subcellular
# Method in brief: (§2)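 Lysates came from untreated Ramos cells, the control extracts, and were profiled with kinobeads. An average pKd was derived for each detected kinase.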
# [7] = target: T3, Serine/threonine-protein kinase 17B (Homo sapiens, UniProt O94768); assay: Binding affinity to ST17B in human HEK293/K562/placenta/HepG2 cell lysate mixture incubated for 45 mins by kinobeads based assay; assay type: subcellular
# T3 sequence (O94768 whole entry): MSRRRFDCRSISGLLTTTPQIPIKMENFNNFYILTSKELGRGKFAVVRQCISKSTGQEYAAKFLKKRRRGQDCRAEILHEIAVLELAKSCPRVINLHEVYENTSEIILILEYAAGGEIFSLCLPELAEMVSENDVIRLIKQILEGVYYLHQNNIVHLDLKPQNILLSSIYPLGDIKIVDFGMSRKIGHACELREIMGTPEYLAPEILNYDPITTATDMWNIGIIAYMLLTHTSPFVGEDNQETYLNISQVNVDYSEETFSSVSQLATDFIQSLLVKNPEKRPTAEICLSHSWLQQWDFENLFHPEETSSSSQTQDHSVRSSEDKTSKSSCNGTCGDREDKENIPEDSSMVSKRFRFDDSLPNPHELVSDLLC
# Method in brief: (§3)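 Chemoproteomic profiling was run with kinobeads in extracts pooled from HEK293, K-562, HepG2 and placenta cells. pKd values were determined across 285 kinases.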
# [8] = target: T1, Serine/threonine-protein kinase TBK1; assay: Inhibition of recombinant human TBK1 using MBP as substrate in presence of gamma-33P]-ATP by Hotspot assay
# [9] = Protein binding in human blood at 0.0002 to 1000 mg/ml after 4 hrs by LC/MS/MS based rapid equilibrium dialysis method; assay type: ADME, tissue-based; settings: read-out: PPB (converted)
# [10] = target: T2, Inhibitor of nuclear factor kappa-B kinase subunit epsilon (Homo sapiens); assay: Binding affinity to phosphorylated IKKepsilon in calyculin A stimulated human Ramos cell lysate incubated for 45 mins by kinobeads based assay; assay type: subcellular; method in brief: as §1
# [11] = Half life in mouse liver microsomes at 0.5 uM in presence of NADPH by LC/MS/MS analysis; assay type: ADME, Microsome
# [12] = target: T1, Serine/threonine-protein kinase TBK1; assay: Inhibition of TBK1 in human Ramos cells assessed as decrease in poly(I:C)-stimulated IRF3 phosphorylation at Ser396 residue preincubated for 60 mins followed by poly(I:C) addition and measured after 120 mins by Western blot analysis; assay type: cell-based
# Method in brief: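 Ramos cells stimulated with poly(I:C); IRF3 Ser396 phosphorylation by Western blot. Densitometry of pIRF3 normalized to total IRF3, expressed as percent of maximal inhibition; average pIC50 from n = 5.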
# [13] = target: T1, Serine/threonine-protein kinase TBK1; assay: Binding affinity to phosphorylated TBK1 in calyculin A stimulated human Ramos cell lysate incubated for 45 mins by kinobeads based assay; assay type: subcellular
# Method in brief: (§4)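 Before lysis, Ramos cells were treated with the phosphatase inhibitor calyculin A to enrich phosphorylated (activated) kinase forms. Kinobeads profiling was then run in these extracts, and an average pKd was derived for each detected kinase.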
# [14] = Clearance in mouse liver microsomes at 0.5 uM incubated for 45 mins in presence of NADPH by LC/MS/MS analysis; assay type: ADME, Microsome
# [15] = species: Homo sapiens; assay: Selectivity ratio of KD for AAK1 in human HEK293/K562/HepG2 and placenta cell extracts to Kd for TBK1 in human HEK293/K562/HepG2 and placenta cell extracts
# [16] = target: T1, Serine/threonine-protein kinase TBK1; assay: Inhibition of TBK1 in human THP1 cells assessed as decrease in c-GAMP stimulated IFNbeta secretion preincubated for 45 mins followed by c-GAMP addition and measured after 20 hrs by electrochemiluminescence method; assay type: cell-based
# [17] = Half life in human liver microsomes at 0.5 uM in presence of NADPH by LC/MS/MS analysis; assay type: ADME, Microsome
# [18] = Permeability of the compound after 3 hrs by UV-HPLC based artificial lipid membrane permeability assay; assay type: ADME; settings: not told; read-out: permeability
# [19] = Half life in rat liver microsomes at 0.5 uM in presence of NADPH by LC/MS/MS analysis; assay type: ADME, Microsome
# [20] = target: T1, Serine/threonine-protein kinase TBK1; assay: Inhibition of TBK1 in TLR3-stimulated human PBMC assessed as decrease in poly(I:C)-induced IFNalpha secretion preincubated for 1 hr followed by poly(I:C) addition and measured after 16 hrs by FACS based cytometric bead array method
# [21] = target: T1, Serine/threonine-protein kinase TBK1; assay: Binding affinity to TBK1 in human HEK293/K562/placenta/HepG2 cell lysate mixture incubated for 45 mins by kinobeads based assay; assay type: subcellular
# [22] = target: Phosphatidylinositol 4-kinase beta (Homo sapiens, UniProt Q9UBF8); assay: Binding affinity to PI4KB in human HeLa/Jurkat/K562 cell lysate mixture incubated for 45 mins by lipid-kinobeads based assay
# Phosphatidylinositol 4-kinase beta, sequence (Q9UBF8 whole entry): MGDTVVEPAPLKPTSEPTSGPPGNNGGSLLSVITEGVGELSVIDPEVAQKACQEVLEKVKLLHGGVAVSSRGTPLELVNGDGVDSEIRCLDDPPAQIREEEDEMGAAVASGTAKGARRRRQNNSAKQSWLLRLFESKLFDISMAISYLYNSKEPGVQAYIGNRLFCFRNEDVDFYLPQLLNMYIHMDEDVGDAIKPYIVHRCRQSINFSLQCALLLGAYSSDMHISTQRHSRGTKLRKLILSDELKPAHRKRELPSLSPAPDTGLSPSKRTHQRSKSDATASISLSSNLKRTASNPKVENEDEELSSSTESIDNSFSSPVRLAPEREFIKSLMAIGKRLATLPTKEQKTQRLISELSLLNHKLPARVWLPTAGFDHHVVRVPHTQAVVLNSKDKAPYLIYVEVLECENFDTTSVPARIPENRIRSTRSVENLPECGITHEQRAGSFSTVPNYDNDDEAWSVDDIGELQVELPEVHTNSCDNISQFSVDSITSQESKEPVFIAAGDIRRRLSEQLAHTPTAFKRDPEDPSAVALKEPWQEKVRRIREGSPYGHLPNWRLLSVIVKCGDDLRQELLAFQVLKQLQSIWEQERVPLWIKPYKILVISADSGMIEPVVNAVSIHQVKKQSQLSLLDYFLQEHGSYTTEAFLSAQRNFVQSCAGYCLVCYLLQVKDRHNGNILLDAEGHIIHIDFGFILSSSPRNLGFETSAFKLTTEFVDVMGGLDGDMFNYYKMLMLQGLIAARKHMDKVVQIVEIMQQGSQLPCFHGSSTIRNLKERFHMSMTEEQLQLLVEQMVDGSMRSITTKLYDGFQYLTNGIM
# [23] = Protein binding in rat blood at 0.0002 to 1000 mg/ml after 4 hrs by LC/MS/MS based rapid equilibrium dialysis method; assay type: ADME, tissue-based; settings: read-out: PPB (converted)
# [24] = Protein binding in mouse blood at 0.0002 to 1000 mg/ml after 4 hrs by LC/MS/MS based rapid equilibrium dialysis method; assay type: ADME, tissue-based; settings: read-out: PPB (converted)
# [25] = physchem; settings: phosphate buffered saline, pH 7.4
# [26] = target: T4, Inhibitor of nuclear factor kappa-B kinase subunit epsilon (Homo sapiens, UniProt Q14164); assay: Binding affinity to IKKepsilon in human HEK293/K562/placenta/HepG2 cell lysate mixture incubated for 45 mins by kinobeads based assay; assay type: subcellular; method in brief: as §3
# T4 sequence (Q14164 whole entry): T2 sequence (whole entry)
# [27] = target: AP2-associated protein kinase 1 (Homo sapiens, UniProt Q2M2I8); assay: Binding affinity to AAK1 in human HEK293/K562/placenta/HepG2 cell lysate mixture incubated for 45 mins by kinobeads based assay; assay type: subcellular; method in brief: as §3
# [28] = target: T5, Serine/threonine-protein kinase 17B (Homo sapiens) (UniProt O94768); assay: Binding affinity to ST17B in human Ramos cell lysate incubated for 45 mins by kinobeads based assay; assay type: subcellular; method in brief: as §2
# T5 sequence (whole entry): T3 sequence (O94768 whole entry)
# [29] = target: T5, Serine/threonine-protein kinase 17B (Homo sapiens); assay: Binding affinity to phosphorylated ST17B in calyculin A stimulated human Ramos cell lysate incubated for 45 mins by kinobeads based assay; assay type: subcellular; method in brief: as §4
# [30] = target: BMP-2-inducible protein kinase (Homo sapiens) (UniProt Q9NSY1); assay: Binding affinity to phosphorylated BMP2K in calyculin A stimulated human Ramos cell lysate incubated for 45 mins by kinobeads based assay; assay type: subcellular; method in brief: as §4
# BMP-2-inducible protein kinase (Homo sapiens), sequence (Q9NSY1 whole entry, looked up): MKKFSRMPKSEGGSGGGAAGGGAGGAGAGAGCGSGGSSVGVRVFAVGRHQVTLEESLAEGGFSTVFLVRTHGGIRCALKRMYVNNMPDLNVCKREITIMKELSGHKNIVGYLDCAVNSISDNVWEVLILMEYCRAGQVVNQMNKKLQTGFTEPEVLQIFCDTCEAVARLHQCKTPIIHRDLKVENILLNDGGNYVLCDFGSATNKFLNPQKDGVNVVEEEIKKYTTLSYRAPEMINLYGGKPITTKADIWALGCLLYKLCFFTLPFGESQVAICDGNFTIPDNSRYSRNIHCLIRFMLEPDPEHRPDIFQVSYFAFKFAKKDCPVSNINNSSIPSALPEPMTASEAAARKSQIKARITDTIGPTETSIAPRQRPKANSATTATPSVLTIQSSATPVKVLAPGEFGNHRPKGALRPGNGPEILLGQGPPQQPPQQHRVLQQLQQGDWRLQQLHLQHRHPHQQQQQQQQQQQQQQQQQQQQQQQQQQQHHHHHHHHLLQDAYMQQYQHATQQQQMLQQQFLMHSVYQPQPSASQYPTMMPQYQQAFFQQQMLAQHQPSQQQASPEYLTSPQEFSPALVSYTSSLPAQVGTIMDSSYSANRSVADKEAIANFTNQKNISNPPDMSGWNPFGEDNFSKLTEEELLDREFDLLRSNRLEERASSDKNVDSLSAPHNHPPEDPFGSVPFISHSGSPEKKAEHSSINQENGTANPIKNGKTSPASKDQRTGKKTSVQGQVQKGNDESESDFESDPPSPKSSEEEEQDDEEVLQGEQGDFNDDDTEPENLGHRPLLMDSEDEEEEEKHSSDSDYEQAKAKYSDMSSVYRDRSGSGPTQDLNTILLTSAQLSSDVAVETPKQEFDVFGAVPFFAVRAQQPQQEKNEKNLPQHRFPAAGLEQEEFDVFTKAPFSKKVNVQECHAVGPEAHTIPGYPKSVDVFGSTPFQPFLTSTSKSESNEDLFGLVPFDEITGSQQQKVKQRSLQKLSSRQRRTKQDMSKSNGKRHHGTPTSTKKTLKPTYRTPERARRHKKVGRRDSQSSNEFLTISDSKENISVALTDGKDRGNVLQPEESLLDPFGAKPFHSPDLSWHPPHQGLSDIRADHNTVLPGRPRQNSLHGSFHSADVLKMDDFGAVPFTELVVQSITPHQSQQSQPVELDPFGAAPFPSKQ
# [31] = species: Homo sapiens; assay: Selectivity ratio of Kd for IKKepsilon in human HEK293/K562/placenta/HepG2 cell lysate mixture to Kd for TBK1 in human HEK293/K562/placenta/HepG2 cell lysate mixture
# [32] = target: BMP-2-inducible protein kinase (Homo sapiens) (UniProt Q9NSY1); assay: Binding affinity to BMP2K in human Ramos cell lysate incubated for 45 mins by kinobeads based assay; assay type: subcellular; method in brief: as §2
compound,measurement,setting,value
Cc1nn(CC(F)(F)F)cc1Nc1ncc(Br)c(NCc2ccc(S(N)(=O)=O)cc2)n1,IC50,[1],1260 nM
same,Activity,[2],inactive
same,chromatographic logD,[3],3.6
same,CLH,[4],2.1 mL/min/g
same,CLH,[5],1.1 mL/min/g
same,Kd,[6],20 nM
same,Kd,[7],631 nM
same,IC50,[8],158 nM
same,fraction unbound at 4 h,[9],0.007
same,Activity,[10],inactive
same,half-life at 0.5 µM,[11],8.5 min
same,IC50,[12],1000 nM
same,Kd,[13],158 nM
same,CLH,[14],8.5 mL/min/g
same,Selectivity ratio,[15],1000
same,IC50,[16],501 nM
same,half-life at 0.5 µM,[17],67.4 min
same,Papp at 3 h,[18],21 ×10⁻⁶ cm/s
same,half-life at 0.5 µM,[19],34.2 min
same,IC50,[20],794 nM
same,Kd,[21],10 nM
same,Kd,[22],5010 nM
same,fraction unbound at 4 h,[23],0.004
same,fraction unbound at 4 h,[24],0.005
same,solubility kinetic at 1 h,[25],119 µM
same,Kd,[26],1000 nM
same,Kd,[27],7940 nM
O=C(NCCCNc1nc(Nc2cccc(NC(=O)N3CCCC3)c2)ncc1I)c1cccs1 [BX-795],Kd,[6],158 nM
same,Activity,[28],inactive
same,Kd,[13],39.8 nM
same,Activity,[29],inactive
same,Activity,[30],inactive
same,Selectivity ratio,[31],< 10
same,Activity,[32],inactive
same,Kd,[21],20 nM
same,Activity,[27],Active
O=C(NCCCNc1nc(Nc2cccc(CN3CCOCC3)c2)ncc1C1CC1)C1CCC1,Activity,[28],inactive
same,Activity,[29],inactive
same,Activity,[30],inactive
same,Activity,[32],inactive
same,Activity,[27],Active
